This note sets out measurements from ChEMBL document CHEMBL3763044, “Pyridoxine hydroxamic acids as novel HIV-integrase inhibitors” (Bioorg Med Chem Lett, 2016).

Tested on in one data set: not listed separately
Description: Plasma concentration in rat at 50 mg/kg after 18 hrs.
Conditions: not given
In kind it is ADME, organism-based. The gist of the method: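 Female Sprague-Dawley rats (8) given 50 mg/kg orally, with blood collected at 7 time points after dosing.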
Regarding `O=C(Cc1ccc(F)c(Cl)c1)Nc1cnc(C(=O)NO)c(O)c1CO`, the concentration at 18 h was more than 25 nM.

In the next data set the target is Human immunodeficiency virus type 1 integrase (Human immunodeficiency virus 1, UniProt Q7ZJM1, N155H). Description: Inhibition of HIV integrase N155H mutant.
Chain of Human immunodeficiency virus type 1 integrase (Q7ZJM1 entry or part of it N155H): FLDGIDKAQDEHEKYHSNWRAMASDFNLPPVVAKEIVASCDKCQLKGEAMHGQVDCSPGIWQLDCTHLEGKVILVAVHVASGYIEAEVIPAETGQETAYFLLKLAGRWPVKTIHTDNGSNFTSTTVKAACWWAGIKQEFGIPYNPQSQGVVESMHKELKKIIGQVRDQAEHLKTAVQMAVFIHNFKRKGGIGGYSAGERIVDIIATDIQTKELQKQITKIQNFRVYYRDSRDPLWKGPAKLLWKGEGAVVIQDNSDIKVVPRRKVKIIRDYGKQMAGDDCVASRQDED
Conditions: not given
Compound `O=C(Cc1ccc(F)c(Cl)c1)Nc1cnc(C(=O)NO)c(O)c1CO` displayed an EC50 of more than 300 nM.

In a further data set the test system is Human immunodeficiency virus. Description: Ratio of EC90 for HIV integrase assessed as accumulation of 2-LTR to IC50 for HIV integrase strand transfer activity.
Conditions: not given
Turning to `O=C(Cc1ccc(F)c(Cl)c1)Nc1cnc(C(=O)NO)c(O)c1CO`, the Ratio turned out to be 10.

The subject of another data set is Salmonella typhimurium. Description: Mutagenicity in Salmonella typhimurium by Ames test. In kind it is toxicity, organism-based. Particulars: salmonella enterica subsp. enterica serovar typhimurium.
For `O=C(Cc1ccc(F)c(Cl)c1)Nc1cnc(C(=O)NO)c(O)c1CO`, the Activity entry is “Non-toxic”.

The subject of the next data set is Human immunodeficiency virus. Description: Ratio of EC50 for HIV integrase assessed as accumulation of 2-LTR to IC50 for HIV integrase strand transfer activity.
Conditions: not given
In the case of `O=C(Cc1ccc(F)c(Cl)c1)Nc1cnc(C(=O)NO)c(O)c1CO`, the Ratio is 7.

Tested on in a further data set: not listed separately
In words: Half life in Sprague-Dawley rat at 5 mg/kg, iv and 50 mg/kg, po by LC/MS/MS analysis. In kind it is ADME, organism-based. To be noted: in vivo. The gist of the method: (§1)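 Female Sprague-Dawley rats randomly assigned to two groups: 13 rats dosed 5 mg/kg intravenously, 8 rats dosed 50 mg/kg orally. Blood collected at 7 time points after dosing. Bioavailability taken over 24 h.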
For `O=C(Cc1ccc(F)c(Cl)c1)Nc1cnc(C(=O)NO)c(O)c1CO`, the half-life was 43.8 min.

Tested on in another data set: not listed separately
In words: Oral bioavailability in Sprague-Dawley rat at 50 mg/kg after 24 hrs by LC/MS/MS analysis. The format is ADME, organism-based. To be noted: in vivo. Put shortly: as §1
Take `O=C(Cc1ccc(F)c(Cl)c1)Nc1cnc(C(=O)NO)c(O)c1CO`: the bioavailability is 25%.

Tested on in the next data set: not listed separately
Description: Lipophilicity Log P of the compound. The format is physicochemical. Particulars: octanol/water.
As for `O=C(Cc1ccc(F)c(Cl)c1)Nc1cnc(C(=O)NO)c(O)c1CO`, the logP was 0.6.

Tested on in another data set: not listed separately
Description: Plasma protein binding in rat by Rapid Equilibrium Dialysis method. Particulars: read-out: PPB (converted). In kind it is ADME, cell-free. Put shortly: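 Protein binding measured by rapid equilibrium dialysis.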
Regarding `O=C(Cc1ccc(F)c(Cl)c1)Nc1cnc(C(=O)NO)c(O)c1CO`, the fraction unbound was 0.11.

Molecular target in the next data set: not listed separately
Description: Inhibition of […] reverse transcriptase.
Conditions: not given
Take `O=C(Cc1ccc(F)c(Cl)c1)Nc1cnc(C(=O)NO)c(O)c1CO`: the EC50 is more than 50000 nM.

The target in another data set is RNA-directed RNA polymerase (Hepacivirus hominis, UniProt O39930). Description: Inhibition of HCV RNA polymerase.
Chain of RNA-directed RNA polymerase (O39930 whole entry): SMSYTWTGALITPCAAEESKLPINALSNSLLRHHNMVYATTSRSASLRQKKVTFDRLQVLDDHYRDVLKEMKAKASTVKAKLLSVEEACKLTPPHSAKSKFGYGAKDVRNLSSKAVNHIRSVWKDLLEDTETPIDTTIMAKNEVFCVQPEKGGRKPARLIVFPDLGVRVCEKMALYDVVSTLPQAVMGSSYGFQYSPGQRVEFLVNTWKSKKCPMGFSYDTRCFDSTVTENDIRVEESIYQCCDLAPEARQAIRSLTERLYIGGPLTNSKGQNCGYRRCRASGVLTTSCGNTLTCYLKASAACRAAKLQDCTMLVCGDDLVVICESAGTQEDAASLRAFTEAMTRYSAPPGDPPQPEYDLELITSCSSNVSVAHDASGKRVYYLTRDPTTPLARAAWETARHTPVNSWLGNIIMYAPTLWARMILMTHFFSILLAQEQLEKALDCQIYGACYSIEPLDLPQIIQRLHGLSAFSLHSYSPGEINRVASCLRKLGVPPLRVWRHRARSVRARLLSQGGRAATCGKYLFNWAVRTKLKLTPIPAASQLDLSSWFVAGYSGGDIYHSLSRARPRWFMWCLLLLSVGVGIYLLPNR
Conditions: not given
As to `O=C(Cc1ccc(F)c(Cl)c1)Nc1cnc(C(=O)NO)c(O)c1CO`, the EC50 was more than 50000 nM.

Tested on in another data set: not listed separately
In words: Cytotoxicity against human MT4 cells. In kind it is cell-based.
Conditions: not given
Put shortly:
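Cytotoxicity measured in MT-4 cells in parallel with the 7-day multi-cycle antiviral assay. CC50 is the mean of at least three experiments.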
`O=C(Cc1ccccc1)Nc1cnc(C(=O)NO)c(O)c1CO` gave a CC50 of 54000 nM.
For the compound `O=C(NO)c1ncc(/C=C/c2ccc(F)cc2)c(CO)c1O`, half-maximal cytotoxicity (CC50) was put at 50000 nM.
`O=C(NO)c1ncc(CCCc2ccc(F)cc2)c(CO)c1O` yielded a CC50 of 2000 nM.
`O=C(Cc1ccc(F)c(F)c1)Nc1cnc(C(=O)NO)c(O)c1CO` registered a CC50 of 51000 nM.
Compound `O=C(NO)c1ncc(CNc2ccc(F)cc2)c(CO)c1O` gave a CC50 of 50000 nM.
Still for that read-out and setting: the same measure for `O=C(CC1CCCCC1)Nc1cnc(C(=O)NO)c(O)c1CO`: 50000 nM.
For `O=C(Cc1ccc(F)c(Cl)c1)Nc1cnc(C(=O)NO)c(O)c1CO`, the CC50 came out at 22000 nM.
Same read-out and setting: for `O=C(NO)c1ncc(CNCc2ccc(F)cc2)c(CO)c1O` the value was 20000 nM; for `O=C(Nc1ccc(F)cc1)c1cnc(C(=O)NO)c(O)c1CO`, 50000 nM; for `O=C(NO)c1ncc(CS(=O)(=O)Cc2ccc(F)cc2)c(CO)c1O`, 16000 nM.
Turning to `O=C(Cc1ccc2c(c1)OCO2)Nc1cnc(C(=O)NO)c(O)c1CO`, the CC50 worked out at 50000 nM.
The compound `Cc1ccc(CC(=O)Nc2cnc(C(=O)NO)c(O)c2CO)cc1` showed a CC50 of 32000 nM.
Same read-out and setting: the same measure for `O=C(NO)c1ncc(COCc2ccc(F)cc2)c(CO)c1O`: 11000 nM; for `O=C(NO)c1ncc(COc2ccc(F)cc2)c(CO)c1O`: 27000 nM; for `O=C(NO)c1ncc(CS(=O)(=O)c2ccc(F)cc2)c(CO)c1O`: 50000 nM.
`COc1ccc(CC(=O)Nc2cnc(C(=O)NO)c(O)c2CO)cc1` showed a 50% cytotoxic concentration (CC50) of 25000 nM.
The same measure, in the same setting: the same measure for `O=C(Cc1ccc(Cl)c(Cl)c1)Nc1cnc(C(=O)NO)c(O)c1CO`: 50000 nM.
In turn, `O=C(Nc1cnc(C(=O)NO)c(O)c1CO)c1ccc(F)cc1` gave a CC50 of 50000 nM.
`O=C(NCCc1ccc(F)cc1)c1cnc(C(=O)NO)c(O)c1CO` gave a half-maximal cytotoxic concentration (CC50) of 23000 nM.
On the same count and under the same terms, for `O=C(NO)c1ncc(CCc2ccc(F)cc2)c(CO)c1O` the value was 21000 nM; for `O=C(Cc1cc(F)cc(F)c1)Nc1cnc(C(=O)NO)c(O)c1CO`, 31000 nM.

Tested on in the next data set: not listed separately
In words: Therapeutic index, ratio of CC50 for human MT4 cells to EC50 for luciferase-bearing envelope-defective HIV-1 NL4-3 pseudotype virus infected in human MT4 cells co-infected with HIV1 HXBc2 envelope. Particulars: read-out: Ratio CC50/EC50. In kind it is cell-based.
On to `O=C(Cc1ccc(F)c(Cl)c1)Nc1cnc(C(=O)NO)c(O)c1CO`, for which the selectivity ratio is more than 1000.

The test system of a further data set is Human immunodeficiency virus 1. Description: Antiviral activity against luciferase-bearing envelope-defective HIV-1 NL4-3 pseudotype virus infected in human MT4 cells co-infected with HIV1 HXBc2 envelope after 7 days by multi-cycle assay. In kind it is functional, organism-based. To be noted: Human immunodeficiency virus 1, NL4-3, MT4, 168 h. The gist of the method:
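Multi-cycle antiviral assay run for 7 days in MT-4 cells, in parallel with the cytotoxicity assay. EC50 is the mean of at least three experiments.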
As for `O=C(Cc1ccc(F)c(Cl)c1)Nc1cnc(C(=O)NO)c(O)c1CO`, the midpoint of the response, the EC50, lay at 128 nM.

Molecular target in another data set: not listed separately
In words: Inhibition of HIV integrase strand transfer activity. Details: species or system Human immunodeficiency virus.
Conditions: not given
The gist of the method: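 Strand-transfer assay on purified integrase using 3'-processed oligonucleotides. % inhibition = [1 − (sample counts/mean positive control)] × 100, plotted against log molar concentration. IC50 is taken from a sigmoidal dose-response fit with variable slope and is the mean of at least three experiments.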
Compound `O=C(NO)c1ncc(/C=C/c2ccc(F)cc2)c(CO)c1O` registered an IC50 of more than 100000 nM.
Same read-out and setting: for `O=C(NO)c1ncc(CCCc2ccc(F)cc2)c(CO)c1O` the value was 550 nM; for `O=C(NO)c1ncc(CNc2ccc(F)cc2)c(CO)c1O`, 25 nM; for `O=C(Cc1ccc(F)c(Cl)c1)Nc1cnc(C(=O)NO)c(O)c1CO`, 29 nM.
Same read-out and setting: the same measure for `O=C(NO)c1ncc(CNCc2ccc(F)cc2)c(CO)c1O`: 550 nM; for `O=C(Nc1ccc(F)cc1)c1cnc(C(=O)NO)c(O)c1CO`: 328 nM.
On the same count and under the same terms, for `O=C(NO)c1ncc(CS(=O)(=O)Cc2ccc(F)cc2)c(CO)c1O` the value was 2300 nM; for `O=C(NO)c1ncc(CSc2ccc(F)cc2)c(CO)c1O`, 250 nM; for `O=C(NO)c1ncc(COCc2ccc(F)cc2)c(CO)c1O`, 80 nM.
The compound `O=C(NO)c1ncc(COc2ccc(F)cc2)c(CO)c1O` returned an IC50 of 41 nM.
`O=C(NO)c1ncc(CS(=O)(=O)c2ccc(F)cc2)c(CO)c1O` gave an IC50 of 10000 nM.
Still for that read-out and setting: for `O=C(Nc1cnc(C(=O)NO)c(O)c1CO)c1ccc(F)cc1` the value was 300 nM.
Still for that read-out and setting: for `O=C(NCCc1ccc(F)cc1)c1cnc(C(=O)NO)c(O)c1CO` the value was 2300 nM; for `O=C(NO)c1ncc(CCc2ccc(F)cc2)c(CO)c1O`, 327 nM.

The test system of the next data set is Human immunodeficiency virus 1. Description: Antiviral activity against luciferase-bearing envelope-defective HIV-1 NL4-3 pseudotype virus infected in human MT4 cells co-infected with HIV1 HXBc2 envelope by single cycle infection assay. The format is functional, organism-based. Particulars: Human immunodeficiency virus 1, NL4-3, MT4. The gist of the method: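 Single-cycle infection of MT-4 cells with a luciferase-bearing env-defective NL-4.3 virus pseudotyped with HIV-1 env (HXBc2), read by luciferase. EC50 is the mean of at least three experiments.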
On to `O=C(Cc1ccccc1)Nc1cnc(C(=O)NO)c(O)c1CO`, for which a half-maximal response (EC50) required 100 nM.
Turning to `O=C(NO)c1ncc(/C=C/c2ccc(F)cc2)c(CO)c1O`, the concentration for a half-maximal effect (EC50) was more than 10000 nM.
On the same count and under the same terms, the same measure for `O=C(NO)c1ncc(CCCc2ccc(F)cc2)c(CO)c1O`: 500 nM.
In turn, `O=C(Cc1ccc(F)c(F)c1)Nc1cnc(C(=O)NO)c(O)c1CO` came in with a 50% effective concentration (EC50) of 100 nM.
Consider `O=C(NO)c1ncc(CNc2ccc(F)cc2)c(CO)c1O`, for which a half-maximal effect (EC50) was put at 20 nM.
The same measure, in the same setting: the same measure for `O=C(CC1CCCCC1)Nc1cnc(C(=O)NO)c(O)c1CO`: 11000 nM; for `O=C(Cc1ccc(F)c(Cl)c1)Nc1cnc(C(=O)NO)c(O)c1CO`: 25 nM; for `O=C(NO)c1ncc(CNCc2ccc(F)cc2)c(CO)c1O`: 695 nM.
Consider `O=C(Nc1ccc(F)cc1)c1cnc(C(=O)NO)c(O)c1CO`, for which the response was half-maximal at 40 nM (EC50).
As to `O=C(NO)c1ncc(CS(=O)(=O)Cc2ccc(F)cc2)c(CO)c1O`, the EC50 amounted to 4350 nM.
Consider `O=C(Cc1ccc2c(c1)OCO2)Nc1cnc(C(=O)NO)c(O)c1CO`, for which the EC50 came to 1860 nM.
`Cc1ccc(CC(=O)Nc2cnc(C(=O)NO)c(O)c2CO)cc1` registered an EC50 of 4500 nM.
`O=C(NO)c1ncc(COCc2ccc(F)cc2)c(CO)c1O` gave an EC50 of 15 nM.
Compound `O=C(NO)c1ncc(COc2ccc(F)cc2)c(CO)c1O` had an EC50 of 7 nM.
`O=C(NO)c1ncc(CS(=O)(=O)c2ccc(F)cc2)c(CO)c1O` displayed a 50% effective concentration (EC50) of 9300 nM.
Same read-out and setting: the same measure for `COc1ccc(CC(=O)Nc2cnc(C(=O)NO)c(O)c2CO)cc1`: 1500 nM.
Turning to `O=C(Cc1ccc(Cl)c(Cl)c1)Nc1cnc(C(=O)NO)c(O)c1CO`, it took 40 nM to reach a half-maximal effect (EC50).
In turn, `O=C(Nc1cnc(C(=O)NO)c(O)c1CO)c1ccc(F)cc1` returned a 50% effective concentration (EC50) of 6300 nM.
On the same count and under the same terms, the same measure for `O=C(NCCc1ccc(F)cc1)c1cnc(C(=O)NO)c(O)c1CO`: 2000 nM; for `O=C(NO)c1ncc(CCc2ccc(F)cc2)c(CO)c1O`: 76 nM; for `O=C(Cc1cc(F)cc(F)c1)Nc1cnc(C(=O)NO)c(O)c1CO`: 400 nM.
